How the values were obtained:
Assay type in all cases: functional
[1] = system: Staphylococcus epidermidis; test: Antimicrobial activity against extended spectrum beta-lactamases-producing methicillin-resistant Staphylococcus epidermidis 10-13 after 18-24 hrs by two-fold serial dilution method
In short: (§1)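 Agar twofold serial dilution MIC against clinical isolates. MIC was taken as the lowest concentration giving complete inhibition of bacterial growth after incubation at 35 °C for 18-24 h.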

[2] = system: Staphylococcus epidermidis; test: Antimicrobial activity against extended spectrum beta-lactamases-producing methicillin-resistant Staphylococcus epidermidis 10-10 after 18-24 hrs by two-fold serial dilution method; in short: as §1
Streptococcus pneumoniae [3] = test: Antimicrobial activity against extended spectrum beta-lactamases-producing Streptococcus pneumoniae 10-1 after 18-24 hrs by two-fold serial dilution method
In short: (§2)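 Agar-medium twofold serial dilution against Gram-positive and Gram-negative strains; MIC taken as the lowest compound concentration giving complete inhibition of bacterial growth after incubation at 35 °C for 18-24 h.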

Pseudomonas aeruginosa [4] = test: Antimicrobial activity against extended spectrum beta-lactamases-producing Pseudomonas aeruginosa 10-15 after 18-24 hrs by two-fold serial dilution method; in short: as §2
Klebsiella pneumoniae [5] = test: Antimicrobial activity against extended spectrum beta-lactamases-producing Klebsiella pneumoniae 10-2 after 18-24 hrs by two-fold serial dilution method; in short: as §2
Staphylococcus aureus [6] = test: Antimicrobial activity against extended spectrum beta-lactamases-producing methicillin-resistant Staphylococcus aureus 10-15 after 18-24 hrs by two-fold serial dilution method; in short: as §1
[7] = system: Staphylococcus epidermidis; test: Antimicrobial activity against extended spectrum beta-lactamases-producing methicillin-sensitive Staphylococcus epidermidis 10-15 after 18-24 hrs by two-fold serial dilution method; in short: as §2
Pseudomonas aeruginosa [8] = test: Antimicrobial activity against extended spectrum beta-lactamases-producing Pseudomonas aeruginosa 10-5 after 18-24 hrs by two-fold serial dilution method; in short: as §2
Escherichia coli [9] = test: Antimicrobial activity against Escherichia coli 10-3 after 18-24 hrs by two-fold serial dilution method; in short: as §2
Staphylococcus aureus [10] = test: Antimicrobial activity against extended spectrum beta-lactamases-producing methicillin-resistant Staphylococcus aureus 10-11 after 18-24 hrs by two-fold serial dilution method; in short: as §1
Pseudomonas aeruginosa [11] = test: Antimicrobial activity against extended spectrum beta-lactamases-producing Pseudomonas aeruginosa 10-20 after 18-24 hrs by two-fold serial dilution method; in short: as §2
Enterococcus faecium [12] = test: Antimicrobial activity against Enterococcus faecium 10-5 after 18-24 hrs by two-fold serial dilution method; in short: as §2
Escherichia coli [13] = test: Antimicrobial activity against Escherichia coli 10-1 after 18-24 hrs by two-fold serial dilution method; in short: as §2
Klebsiella pneumoniae [14] = test: Antimicrobial activity against extended spectrum beta-lactamases-producing Klebsiella pneumoniae 10-1 after 18-24 hrs by two-fold serial dilution method; in short: as §2
Klebsiella pneumoniae [15] = test: Antimicrobial activity against Klebsiella pneumoniae 10-2 after 18-24 hrs by two-fold serial dilution method; in short: as §2
Escherichia coli [16] = test: Antimicrobial activity against Escherichia coli 10-2 after 18-24 hrs by two-fold serial dilution method; in short: as §2
Streptococcus pneumoniae [17] = test: Antimicrobial activity against extended spectrum beta-lactamases-producing Streptococcus pneumoniae 10-4 after 18-24 hrs by two-fold serial dilution method; in short: as §2
Pseudomonas aeruginosa [18] = test: Antimicrobial activity against extended spectrum beta-lactamases-producing Pseudomonas aeruginosa 10-18 after 18-24 hrs by two-fold serial dilution method; in short: as §2
Escherichia coli [19] = test: Antimicrobial activity against extended spectrum beta-lactamases-producing Escherichia coli 10-3 after 18-24 hrs by two-fold serial dilution method; in short: as §2
Staphylococcus aureus [20] = test: Antimicrobial activity against extended spectrum beta-lactamases-producing methicillin-sensitive Staphylococcus aureus 10-14 after 18-24 hrs by two-fold serial dilution method; in short: as §2
[21] = system: Staphylococcus epidermidis; test: Antimicrobial activity against extended spectrum beta-lactamases-producing methicillin-sensitive Staphylococcus epidermidis 10-13 after 18-24 hrs by two-fold serial dilution method; in short: as §2
Staphylococcus aureus [22] = test: Antimicrobial activity against extended spectrum beta-lactamases-producing methicillin-sensitive Staphylococcus aureus 10-13 after 18-24 hrs by two-fold serial dilution method; in short: as §2
[23] = system: Staphylococcus epidermidis; test: Antimicrobial activity against extended spectrum beta-lactamases-producing methicillin-sensitive Staphylococcus epidermidis 10-11 after 18-24 hrs by two-fold serial dilution method; in short: as §2
Escherichia coli [24] = test: Antimicrobial activity against Escherichia coli ATCC 25922 after 18-24 hrs by two-fold serial dilution method; in short: as §2
Enterococcus faecium [25] = test: Antimicrobial activity against Enterococcus faecium 10-9 after 18-24 hrs by two-fold serial dilution method; in short: as §2
Staphylococcus aureus [26] = test: Antimicrobial activity against Staphylococcus aureus ATCC […] after 18-24 hrs by two-fold serial dilution method; in short: as §2
Klebsiella pneumoniae [27] = test: Antimicrobial activity against extended spectrum beta-lactamases-producing Klebsiella pneumoniae 10-3 after 18-24 hrs by two-fold serial dilution method; in short: as §2
Enterococcus faecalis [28] = test: Antimicrobial activity against Enterococcus faecalis 10-5 after 18-24 hrs by two-fold serial dilution method; in short: as §2
Pseudomonas aeruginosa [29] = test: Antimicrobial activity against extended spectrum beta-lactamases-producing Pseudomonas aeruginosa 10-9 after 18-24 hrs by two-fold serial dilution method; in short: as §2
Klebsiella pneumoniae [30] = test: Antimicrobial activity against Klebsiella pneumoniae 10-4 after 18-24 hrs by two-fold serial dilution method; in short: as §2
Pseudomonas aeruginosa [31] = test: Antimicrobial activity against Pseudomonas aeruginosa 10-12 after 18-24 hrs by two-fold serial dilution method; in short: as §2
Enterococcus faecalis [32] = test: Antimicrobial activity against Enterococcus faecalis 10-7 after 18-24 hrs by two-fold serial dilution method; in short: as §2
Escherichia coli [33] = test: Antimicrobial activity against extended spectrum beta-lactamases-producing Escherichia coli 10-4 after 18-24 hrs by two-fold serial dilution method; in short: as §2
Escherichia coli [34] = test: Antimicrobial activity against extended spectrum beta-lactamases-producing Escherichia coli 10-2 after 18-24 hrs by two-fold serial dilution method; in short: as §2
Enterococcus faecalis [35] = test: Antimicrobial activity against Enterococcus faecalis 10-6 after 18-24 hrs by two-fold serial dilution method; in short: as §2
Klebsiella pneumoniae [36] = test: Antimicrobial activity against Klebsiella pneumoniae 10-3 after 18-24 hrs by two-fold serial dilution method; in short: as §2

## COc1ccc(CO/N=C2\CN(c3nc4c(cc3F)c(=O)c(C(=O)O)cn4C3CC3)CC2CN)c(OC)c1.CS(=O)(=O)O (racemic)
[1]
  MIC: 0.5 µg/mL
[2]
  MIC: 2 µg/mL
Streptococcus pneumoniae [3]
  MIC: 1 µg/mL
Pseudomonas aeruginosa [4]
  MIC: 8 µg/mL
Klebsiella pneumoniae [5]
  MIC: > 128 µg/mL
Staphylococcus aureus [6]
  MIC: 0.25 µg/mL
[7]
  MIC: 4 µg/mL
Pseudomonas aeruginosa [8]
  MIC: 4 µg/mL
Escherichia coli [9]
  MIC: 16 µg/mL
Staphylococcus aureus [10]
  MIC: 1 µg/mL
Pseudomonas aeruginosa [11]
  MIC: 0.25 µg/mL
Enterococcus faecium [12]
  MIC: 8 µg/mL
Escherichia coli [13]
  MIC: > 128 µg/mL
Klebsiella pneumoniae [14]
  MIC: > 128 µg/mL
Klebsiella pneumoniae [15]
  MIC: > 128 µg/mL
Escherichia coli [16]
  MIC: 8 µg/mL
Streptococcus pneumoniae [17]
  MIC: 4 µg/mL
Pseudomonas aeruginosa [18]
  MIC: 16 µg/mL
Escherichia coli [19]
  MIC: 32 µg/mL
Staphylococcus aureus [20]
  MIC: 0.06 µg/mL
[21]
  MIC: 1 µg/mL
Staphylococcus aureus [22]
  MIC: 1 µg/mL
[23]
  MIC: 4 µg/mL
Escherichia coli [24]
  MIC: 0.125 µg/mL
Enterococcus faecium [25]
  MIC: 8 µg/mL
Staphylococcus aureus [26]
  MIC: 0.06 µg/mL
Klebsiella pneumoniae [27]
  MIC: > 128 µg/mL
Enterococcus faecalis [28]
  MIC: 0.5 µg/mL
Pseudomonas aeruginosa [29]
  MIC: 8 µg/mL
Klebsiella pneumoniae [30]
  MIC: > 128 µg/mL
Pseudomonas aeruginosa [31]
  MIC: 0.06 µg/mL
Enterococcus faecalis [32]
  MIC: 2 µg/mL
Escherichia coli [33]
  MIC: 0.25 µg/mL
Escherichia coli [34]
  MIC: > 128 µg/mL
Enterococcus faecalis [35]
  MIC: 4 µg/mL
Klebsiella pneumoniae [36]
  MIC: 8 µg/mL

## CS(=O)(=O)O.NCC1CN(c2nc3c(cc2F)c(=O)c(C(=O)O)cn3C2CC2)C/C1=N\OCc1ccc(OCc2ccccc2)cc1 (racemic)
[1]
  MIC: 4 µg/mL
[2]
  MIC: 4 µg/mL
Streptococcus pneumoniae [3]
  MIC: 2 µg/mL
Pseudomonas aeruginosa [4]
  MIC: 8 µg/mL
Klebsiella pneumoniae [5]
  MIC: > 128 µg/mL
Staphylococcus aureus [6]
  MIC: 8 µg/mL
[7]
  MIC: 4 µg/mL
Pseudomonas aeruginosa [8]
  MIC: 16 µg/mL
Escherichia coli [9]
  MIC: 0.125 µg/mL
Staphylococcus aureus [10]
  MIC: 4 µg/mL
Pseudomonas aeruginosa [11]
  MIC: 16 µg/mL
Enterococcus faecium [12]
  MIC: 32 µg/mL
Escherichia coli [13]
  MIC: 0.03 µg/mL
Klebsiella pneumoniae [14]
  MIC: > 128 µg/mL
Klebsiella pneumoniae [15]
  MIC: 16 µg/mL
Escherichia coli [16]
  MIC: 0.25 µg/mL
Streptococcus pneumoniae [17]
  MIC: 8 µg/mL
Pseudomonas aeruginosa [18]
  MIC: 2 µg/mL
Escherichia coli [19]
  MIC: > 128 µg/mL
Staphylococcus aureus [20]
  MIC: 1 µg/mL
[21]
  MIC: 16 µg/mL
Staphylococcus aureus [22]
  MIC: 1 µg/mL
[23]
  MIC: 1 µg/mL
Escherichia coli [24]
  MIC: 4 µg/mL
Enterococcus faecium [25]
  MIC: 32 µg/mL
Staphylococcus aureus [26]
  MIC: 2 µg/mL
Klebsiella pneumoniae [27]
  MIC: 8 µg/mL
Enterococcus faecalis [28]
  MIC: 8 µg/mL
Pseudomonas aeruginosa [29]
  MIC: 2 µg/mL
Klebsiella pneumoniae [30]
  MIC: > 128 µg/mL
Pseudomonas aeruginosa [31]
  MIC: 16 µg/mL
Enterococcus faecalis [32]
  MIC: 16 µg/mL
Escherichia coli [33]
  MIC: 0.06 µg/mL
Escherichia coli [34]
  MIC: > 128 µg/mL
Enterococcus faecalis [35]
  MIC: 32 µg/mL
Klebsiella pneumoniae [36]
  MIC: 2 µg/mL
